Only some compounds are listed: those with a hit (about 3.1% of all), similar ones and a draw of the others.
GSIS activator: GLuc luminescence reporter in INS-1E cells, primary screen for activators of glucose-dependent secretion of insulin | INS-1E GLuc reporter insulin secretion, 2-3 h | hit rate 0.61% among 370,000 | AID 743287 | activation, % at 16.6 µM;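 active = lowest replicate activation of at least 40%, so every replicate reaches that level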;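 also: 0% = median of neutral control wells and 100% = median of IBMX positive control wells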
miR122 inh: inhibitors of miR-122 in Huh7 cells; activation (reporter increase), % at 12.5 µM; hit rate 0.3% among 340,000; Huh7 miR-122 Renilla luciferase sensor, 48 h; neutral wells = 0, positive control = 100; AID 602342;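 active = mean replicate activation score at least 90 and every replicate individually at or above 90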;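 also: higher luciferase means less miR-122 activity so hits act as miR-122 inhibitors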
rRNA inh HTS: selective bacterial rRNA inhibition in E. coli. E. coli WT GFP vs humanized-ribosome RFP mutants, fluorescence, 24 h; stronger effect = lower value; DMSO median 0, no signal -100. GFP signal change (wild-type ribosome), % (concentration not given with the values). hit rate 1.6% among 350,000. AID 720706;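 active = significant combined selectivity score with lowered wild-type GFP, culture density cut under 30%, mutant RFP and density less affected; inactive = any of these conditions unmet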
Env fusion inh: blocks HIV Env-driven cell-cell fusion; hit rate 1.1% among 360,000; AID 651610; HeLa-JRFL Env/CEM21 cell fusion, luciferase; inhibition, % at 12.3 µM;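 active = mean replicate inhibition score of at least 50 and every replicate individually at or above 50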;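 also: 0% = plate neutral controls and 100% = maraviroc near 300 nM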
CFTR F508del cor: correctors of CFTR F508del function in bronchial epithelial cells; CFBE cells, YFP halide quenching; stimulated with forskolin plus potentiator P3; % fluorescence drop versus neutral controls; activity (quench increase), % at 7.58 µM; hit rate 0.36% among 350,000; AID 720511;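 active = mean added fluorescence quench of at least 8% versus neutral control, with both replicates also reaching 8%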;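 also: cells transiently co-express mutant CFTR-F508del with the halide-sensitive YFP; corrector assay measuring rescue of mutant channel to the surface after 24 h compound exposure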
Cneo AK release: Cryptococcus neoformans lysis via adenylate kinase release. C. neoformans lysis, adenylate kinase release luminescence, 4 h; normalised: neutral wells 0, clomiphene wells 100. lysis activity, % at 15 µM. hit rate 0.2% among 360,000. AID 651654;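 active = mean lysis activity across replicates of at least 80%, whatever share of replicates individually reach that level; inactive = mean lysis activity below 80%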
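Test system: log-phase Cryptococcus neoformans yeast cells. Input: 5 × 10^6 yeast cells/mL. Medium: fresh YPD growth medium. Doses: single dose. Incubation: static 4 h at 37 °C with compound, 1 h detection. Measured by: luminescent adenylate kinase detection reagent. Read-out: signal increase indicating cell lysis. Benchmarks: Clomiphene.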
Starred values were filed as active, the others as inactive; ? = inconclusive; / = no result shown; [ ] = remark or other dose.

SMILES	GSIS activator	miR122 inh	rRNA inh HTS	Env fusion inh	CFTR F508del cor	Cneo AK release
CCC1(C)Cc2ccccc2-c2[nH]c(=S)[nH]c(=O)c21 (stereo not given)	10	-10	-14	-9	3	4
O=C(Nc1ccc(Cl)cn1)C1CCCN1S(=O)(=O)c1ccc(Cl)cc1 (stereo not given)	-30	-3	/	/	/	/
CCc1ccc(C(=O)COC(=O)CNC(=O)c2ccc(Br)o2)cc1	-9	4	-22*	-7	-1	1
CCOc1cc(/C=C(\C#N)C(=O)Nc2cccc(C(=O)O)c2)ccc1OCc1ccccc1Cl	-35	-5	1	-40	-1	-1
CCc1ccc(NC(=O)CSc2nc3n[nH]c(C)c3c(=N)n2-c2cccc(OC)c2)cc1	-3	/	/	59*	/	-1
COc1ccc(C[C@H]2CN3C(=NC[C@@H]3C(C)C)N2CCNC(=O)CCC2CCCCC2)cc1	-14	-4	/	-25	6	-3
Cc1ccc(CNC(=O)CNC(=S)N(Cc2ccccc2)Cc2ccccc2F)cc1	-43	/	-30*	16	-3	/
Cc1ccc(Cl)cc1N1CCN(C(=O)C2CCN(c3nnc(-n4cccc4)s3)CC2)CC1	-7	-5	2	56*	1	7
CC1(C)NC(=O)N(CCOCCOc2cccc(Oc3ccccc3)c2)C1=O	/	-1	/	60*	/	-2
COc1ccc(-c2ccc(/C=C3/C(=N)N4C=CSC4=NC3=O)o2)c([N+](=O)[O-])c1	158*	-2	/	-47	/	2
Cc1ccc(-c2nnc(Nc3ccc(C(=O)N(C)C)cc3)c3ccccc23)cc1S(=O)(=O)NCC1CCCO1 (stereo not given)	-21	/	/	13	/	/
COCC#Cc1ccc2c(c1)O[C@@H](CN(C)C(=O)Nc1ccccc1F)[C@@H](C)CN([C@@H](C)CO)S2(=O)=O	19	14[16.7 µM]	-3	-11[16.7 µM]	2	2
C/C(=N\NC(=S)NC(C)C)c1ccccc1	54*	/	10	7	-3	/
Nc1ccc(C(=O)N/N=C/c2cn(Cc3ccc(F)cc3)c3ccccc23)cc1	11	-3	1	27	-1	-1
O=C(N[C@@H]1CC[C@H](CC(=O)N2CCCCC2)O[C@@H]1CO)c1ccc2c(c1)OCO2	-16	/	2	14[16.7 µM]	1	-4
CCn1c(SCC(=O)N/N=C/c2cc(OC)c(O)c(OC)c2)nc2ccccc21	6	-6	/	7	/	9
CC(=O)N1CCc2c(sc(NC(=O)c3ccc(S(=O)(=O)N(C)C)cc3)c2C#N)C1	-15	-5	0	-1	0	3
Cc1ccc(OCCNC(=O)c2cccc(S(=O)(=O)NCc3ccccc3)c2)cc1	-23	81	-2	1	10*	4
CC(C)Cc1ccc(C(C)C(N)=Nc2ccc(O)cc2)cc1 (stereo not given)	7	0	-44*	30	0	11
C[C@H](CO)N1C[C@H](C)[C@H](CN(C)S(=O)(=O)c2ccc(C#N)cc2)Oc2ncc(/C=C/c3ccccc3)cc2C1=O	4	-12[16.7 µM]	-6	74*[16.7 µM]	3	-1
Cc1ccc(C(=O)OCC(=O)NC(C)c2ccccc2)s1 (stereo not given)	27	-5	11	-3	5	-1
CC(C)(C)n1nnnc1C(c1cccnc1)N1CCN(C2CCCCC2)CC1 (stereo not given)	/	-15	/	65*	/	1
COCC(=O)N(C)C[C@@H]1Oc2ncc(C#CC(C)(C)O)cc2C(=O)N([C@H](C)CO)C[C@@H]1C	14	-7[16.7 µM]	1	/	1	-9
C=CCOc1c(/C=N\NC(N)=O)cccc1OC	2	-1	9	-5	2	5
CCSC1=C(C#N)C(c2ccc(C)s2)CC(=O)N1 (stereo not given)	11	4	12	/	0	-1
SMILES	GSIS activator	miR122 inh	rRNA inh HTS	Env fusion inh	CFTR F508del cor	Cneo AK release
CCOCC(=O)N1CCC(Cc2ccccc2)CC1	-16	5	4	?	3	/
COc1ccc2c3c(n(C)c2c1)[C@@H](CO)N(C(=O)c1cnccn1)CC31CN(C(=O)c2ccncc2)C1	18	/	0	/	/	/
Cc1ccc(NC(=O)c2cccnc2)cc1S(=O)(=O)N(C)C	-3	/	21	6	0	/
CS(=O)(=O)Nc1ccc2c(c1)[C@@H]1C[C@@H](CC(=O)NC3CCCC3)O[C@@H](CO)[C@@H]1O2	27	-3[16.7 µM]	5	5[16.7 µM]	1	-12
CC(C)(C)NC(=O)C(c1ccncc1)N(C(=O)C1CSC(=O)C1)c1ccccc1 (stereo not given)	-8	9	12	4	-1	0
C[C@H]1CN([C@@H](C)CO)C(=O)Cc2cc(NC(=O)C3CC3)ccc2O[C@@H]1CN(C)C(=O)Nc1cccc2ccccc12	3	-1[16.7 µM]	4	11[16.7 µM]	-1	111*
CCC(C)c1ccccc1OCCn1ccnc1 (stereo not given)	48*	/	/	-3	/	/
O=C1N[C@@H](Cc2ccccc2)COCc2cnnn2CC[C@H]1Cc1cccc(F)c1	8	/	5	/	/	/
CCOC(=O)c1cccc(NC(=O)CSc2nc3cccnc3n2C)c1	/	-6	/	62*	/	3
C[C@@H]1CCCCO[C@H](CN(C)C(=O)Nc2ccc3c(c2)OCO3)[C@H](C)CN([C@H](C)CO)C(=O)c2cc(NC(=O)Cc3ccccc3)ccc2O1	-14	-13[16.7 µM]	0	17[16.7 µM]	1	8
